Experimental data as given in the RNAGym collection of RNA variant scans (doi:10.1126/science.aae0568).
Fewer inactive variants are shown than the library holds.

B1: tRNA (parent)
chain: GUUCCGUUGGCGUAAUGGUAACGCGUCUCCCUCCUAAGGAGAAGACUGCGGGUUCGAGUCCCGUACGGAACG

Variants of: B1
Experiment: yeast fitness relative to wild type (ratio to wild type); higher = fitter; tRNA-Arg(CCU), competitive growth, 37 C, YPD
Outline: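 Genotype frequency changes were the basis for Darwinian fitness relative to wild type. The frequencies came from 100-nucleotide paired-end sequencing of gene amplicons from the start population and each end population of pooled yeast strains with tRNA-Arg(CCU) gene variants at the native locus. Competition ran in YPD at 37°C for 24 hours in six replicates, genotypes needed ≥ 100 starting reads, and estimates < 0.5 were set to 0.5.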

Question: For GUUCCGUUGGCGUAAUGGUAACGCGUCUCCCUCCUAAGAAGUAGACUGAGGGUUCGAGUCCCGUACGGAACG [G39A A42U C49A], which yeast fitness is on record?
Answer: Its yeast fitness is no more than 0.5.

Question: For GUUCCGUUGGCGUAAUGGUAACGCGUCUCCCUCCUAACGAGAAGACUGCGGGUUCGAGUCCCCUGCGGAACG [G38C G63C A65G], which yeast fitness is on record?
Answer: Its yeast fitness is no more than 0.5.

Question: With GUUCCGUUGGCGUAAUGGUAACGCGUCUCCCUCCUAAGAAGCAGACUGCGGGUUCGAGUCCCGUAUGGAACG [G39A A42C C66U] as the variant, how does the yeast fitness read?
Answer: Its yeast fitness is 0.542.

Question: With GUUCCGUUGGCGUAAUGGUAACGCGUCUCCCUCCUAACGAGAAGACUGCGAGUUCGAAUCCCGUACGGAACG [G38C G51A G58A] as the variant, how does the yeast fitness read?
Answer: The yeast fitness was 0.517.

Question: Which yeast fitness does the source give for GUUCCGUUGGCGUAAUGGUAACGCGUCUCCCUCCUAACGAGAAGACUGCGGGUUCCAGUCCCGUACGGAACG [G38C G56C] here?
Answer: The yeast fitness was 0.516.

Question: For GUUCCGUUGGCGUAAUGGUAACGCGUCUCCCUCCUAAGAAGAAGACUACGGGUUCGAGUCCCGUACGGAACG [G39A G48A], which yeast fitness is on record?
Answer: The yeast fitness was 0.94.

Question: For GUUCCGUUGGCGUAAUGGUAACGCGUCUCCCUCCUAACGAGAAGACUGCGGGUUCGAGUCUCGUACGGAACG [G38C C61U], which yeast fitness is on record?
Answer: The yeast fitness was 0.646.

Question: With GUUCCGUUGGCGUAAUGGUAACGCGUCUCCCUCCUAAGAAGAAGACUGCGGGUUCCAGUCCCGUAAGGAACG [G39A G56C C66A] as the variant, how does the yeast fitness read?
Answer: The yeast fitness was no more than 0.5.

Question: For GUUCCGUUGGCGUAAUGGUAACGCGUCUCCCUCCUAACGAGAAGACUGCGGGUUCGAGUCCAGUACCGAACG [G38C C62A G67C], which yeast fitness is on record?
Answer: Its yeast fitness is no more than 0.5.

Question: With GUUCCGUUGGCGUAAUGGUAACGCGUCUCCCUCCUAAGAAGAAGAUUGCGGGUUCGAGACCCGUACGGACCG [G39A C46U U59A A70C] as the variant, how does the yeast fitness read?
Answer: The yeast fitness was no more than 0.5.

Question: With GUUCCGUUGGCGUAAUGGUAACGCGUCUCCCUCCUAAGAAGAAGCCUGCGGGUUCGAGUCCCGUUUGGAACG [G39A A45C A65U C66U] as the variant, how does the yeast fitness read?
Answer: The yeast fitness was no more than 0.5.

Question: With GUUCCGUUGGCGUAAUGGUAACGCGUCUCCCUCCUAAGCUGAAGACUGCGGGUUCGAGUCCCGUACGGAACG [G39C A40U] as the variant, how does the yeast fitness read?
Answer: Its yeast fitness is 0.73.

Question: For GUUCCGUUGGCGUAAUGGUAACGCGUCUCCCUCCUAAGCGGAAGACUGCGGGUUCGAGUCCCGUACGGAACG [G39C A40G], which yeast fitness is on record?
Answer: The yeast fitness was 0.67.

Question: With GUUCCGUUGGCGUAAUGGUAACGCGUCUCCCUCCUAAUGAGAAGAAUGCGGGUUCGAGUCCCGUACGGAACG [G38U C46A] as the variant, how does the yeast fitness read?
Answer: Its yeast fitness is 0.783.

Question: With GUUCCGUUGGCGUAAUGGUAACGCGUCUCCCUCCUAAGAAGAAGACUGCGGGUUCGAGUCCCGUACGGAACG [G39A] as the variant, how does the yeast fitness read?
Answer: The yeast fitness was 0.986.

Question: Which yeast fitness does the source give for GUUCCGUUGGCGUAAUGGUAACGCGUCUCCCUCCUAAGCAGAAGACUGCGGGUUCGAGUCCCGUACGGAACG [G39C] here?
Answer: Its yeast fitness is 0.93.

Question: Which yeast fitness does the source give for GUUCCGUUGGCGUAAUGGUAACGCGUCUCCCUCCUAACGAGAAGACUACGGGUUCGAGUCCCGUACGGAACG [G38C G48A] here?
Answer: The yeast fitness was 0.744.

Question: Which yeast fitness does the source give for GUUCCGUUGGCGUAAUGGUAACGCGUCUCCCUCCUAAGAAGAAGACCGCGGGUUCGAGUCCCGUACGGAACG [G39A U47C] here?
Answer: The yeast fitness was 1.

Question: With GUUCCGUUGGCGUAAUGGUAACGCGUCUCCCUCCUAACGAGAAGACUGCGGGUUCGAGUCCCGUACGAAACG [G38C G68A] as the variant, how does the yeast fitness read?
Answer: Its yeast fitness is 0.62.

Question: Which yeast fitness does the source give for GUUCCGUUGGCGUAAUGGUAACGCGUCUCCCUCCUAACGAGAACAAUGCGGGUUCGAGUCCCGUACGGAACG [G38C G44C C46A] here?
Answer: The yeast fitness was 0.814.

Question: With GUUCCGUUGGCGUAAUGGUAACGCGUCUCCCUCCUAAGAAGAAAACUGCGGGUUCGAGUCCCGUACGGAACG [G39A G44A] as the variant, how does the yeast fitness read?
Answer: Its yeast fitness is 0.846.

Question: For GUUCCGUUGGCGUAAUGGUAACGCGUCUCCCUCCUAAGAAGAAGACUGCGGGUUCGAGUCCCGCACGGAACG [G39A U64C], which yeast fitness is on record?
Answer: Its yeast fitness is 1.01.

Question: With GUUCCGUUGGCGUAAUGGUAACGCGUCUCCCUCCUAAGCAGCAGACUGCGGGUUCGAGUCCUGUACGGCACG [G39C A42C C62U A69C] as the variant, how does the yeast fitness read?
Answer: The yeast fitness was no more than 0.5.

Question: For GUUCCGUUGGCGUAAUGGUAACGCGUCUCCCUCCUAAGAAGAAGACUGCGGGUUCGAGUCCCGUACGGAGCG [G39A A70G], which yeast fitness is on record?
Answer: The yeast fitness was 0.871.

Question: With GUUCCGUUGGCGUAAUGGUAACGCGUCUCCCUCCUAAGAAGAAGACUGCGGGUUCGAGUCCCGUACGGAUCG [G39A A70U] as the variant, how does the yeast fitness read?
Answer: The yeast fitness was 0.915.

Question: Which yeast fitness does the source give for GUUCCGUUGGCGUAAUGGUAACGCGUCUCCCUCCUAAGAAGAAGACUGCGGGAUCGAGUCCCGUACGGAGCG [G39A U53A A70G] here?
Answer: Its yeast fitness is no more than 0.5.

Question: Which yeast fitness does the source give for GUUCCGUUGGCGUAAUGGUAACGCGUCUCCCUCCUAAGAAGAAGACUGCGGGUUCGAGUCCUGUACGGAACG [G39A C62U] here?
Answer: The yeast fitness was 1.05.

Question: For GUUCCGUUGGCGUAAUGGUAACGCGUCUCCCUCCUAAGAAGAAGACUGCGGCUUCGAGUCCCGUACGGAACG [G39A G52C], which yeast fitness is on record?
Answer: Its yeast fitness is 0.612.

Question: For GUUCCGUUGGCGUAAUGGUAACGCGUCUCCCUCCUAAGAAGAAGACUGCGGGUUCGAGUCGCGUACGGAUCG [G39A C61G A70U], which yeast fitness is on record?
Answer: The yeast fitness was no more than 0.5.

Question: With GUUCCGUUGGCGUAAUGGUAACGCGUCUCCCUCCUAACGAGAAGACUGCGAGUUCGUGUCCCGUACGGAACG [G38C G51A A57U] as the variant, how does the yeast fitness read?
Answer: Its yeast fitness is no more than 0.5.

Question: Which yeast fitness does the source give for GUUCCGUUGGCGUAAUGGUAACGCGUCUCCCUCCUAAGAAGAAGAAUGCGGGUUCGAGUCCCGUUCGGAACG [G39A C46A A65U] here?
Answer: Its yeast fitness is 0.581.

Question: Which yeast fitness does the source give for GUUCCGUUGGCGUAAUGGUAACGCGUCUCCCUCCUAAUGAGAAGACUGCGGGUUCGAGUACCGUACGGAACG [G38U C60A] here?
Answer: The yeast fitness was 0.541.

Question: For GUUCCGUUGGCGUAAUGGUAACGCGUCUCCCUCCUAACGAGAAGACUACGGGUUCGAGUCACGUACCGAACG [G38C G48A C61A G67C], which yeast fitness is on record?
Answer: Its yeast fitness is no more than 0.5.

Question: With GUUCCGUUGGCGUAAUGGUAACGCGUCUCCCUCCUAAUGGGAAGACUGUGGGUUCGAGUCCCGUACGGAACG [G38U A40G C49U] as the variant, how does the yeast fitness read?
Answer: Its yeast fitness is no more than 0.5.

Question: For GUUCCGUUGGCGUAAUGGUAACGCGUCUCCCUCCUAACGAGAAGACUGCGGGUUCGAGUCCUGUACGGAACG [G38C C62U], which yeast fitness is on record?
Answer: The yeast fitness was 0.687.

Question: For GUUCCGUUGGCGUAAUGGUAACGCGUCUCCCUCCUAAGAAGAAGAUUGCGGGUUCGAGUCCCGUACGGAACG [G39A C46U], which yeast fitness is on record?
Answer: The yeast fitness was 0.978.

Question: With GUUCCGUUGGCGUAAUGGUAACGCGUCUCCCUCCUAAUGAGAAGACUGCGCGUUCGAGUCCCGUACGGAACG [G38U G51C] as the variant, how does the yeast fitness read?
Answer: Its yeast fitness is no more than 0.5.
